ChEMBL document CHEMBL3286337, “Synthesis, biological evaluation and structure-activity relationships of new phthalazinedione derivatives with vasorelaxant activity” (Eur J Med Chem, 2014)
Activity calls are given as the source filed them. The calls are words filed in the database; no cut-off is given here.

Key:
Aorta [1] = test: Vasorelaxant activity in Wistar rat endothelium-denuded thoracic aortic rings assessed as inhibition of phenylephrine-induced contraction; type: functional, tissue-based
Aorta [2] = test: Vasorelaxant activity in Wistar rat endothelium-intact thoracic aortic rings assessed as inhibition of phenylephrine-induced contraction; type: functional, tissue-based
[3] = Cytotoxicity against rat A7r5 cells assessed as reduction of cell viability at 25 uM after 24 hrs by MTT assay; type: cell-based; settings: a7r5, 24 h
Procedure, shortened: (§1)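 A7r5 embryonic rat aorta smooth muscle cells seeded at 20 × 10^3/cm^2 and incubated overnight. Compounds added with DMSO (1%) for 24 h; untreated cells served as negative control. MTT solution (5 mg/ml in PBS) added, 2 h at 37 C, absorbance read at 540 nm. Viability = A(treatment)/A(negative control) × 100%. Mean ± S.E.M of at least 5 experiments.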

[4] = Cytotoxicity against rat A7r5 cells assessed as reduction of cell viability at 50 uM after 24 hrs by MTT assay; type: cell-based; settings: a7r5, 24 h; procedure, shortened: as §1
Aorta [5] = test: Vasorelaxant activity in Wistar rat endothelium-intact thoracic aortic rings assessed as inhibition of phenylephrine-induced contraction at 200 uM; type: functional
Aorta [6] = test: Vasorelaxant activity in Wistar rat endothelium-denuded thoracic aortic rings assessed as inhibition of phenylephrine-induced contraction at 200 uM; type: functional, tissue-based
Aorta [7] = test: Vasorelaxant activity in Wistar rat endothelium-denuded thoracic aortic rings assessed as inhibition of phenylephrine-induced contraction relative to endothelium-intact thoracic aortic rings in presence of 1 uM of acetylcholine; type: functional

Compound | EC50 (Aorta [1]) [µM] | EC50 (Aorta [2]) [µM] | also measured
Cn1c(=O)c2c(Cl)cccc2c(=O)n1CCCBr | 27.2 | 6.61 | 
Cn1c(=O)c2cccc(Cl)c2c(=O)n1CCNC(=O)OC(C)(C)C | 13.3 | 3.45 | Activity [3]: Non-toxic; Activity [4]: Toxic
Nc1cc(-c2ccncc2)c[nH]c1=O [INAMRINONE] | 28 | 17 | 
Cn1c(=O)c2cccc(Cl)c2c(=O)n1CCN=[N+]=[N-] | 13.2 | 6.35 | 
Cn1c(=O)c2c(Cl)cccc2c(=O)n1CCCN=[N+]=[N-] | 11.7 | 2.33 | 
Cn1[nH]c(=O)c2cccc(Cl)c2c1=O |  |  | inhibition (Aorta [5]): inactive; inhibition (Aorta [6]): inactive
Cn1c(=O)c2cccc(Cl)c2c(=O)n1CCCN |  | 44.7 | inhibition (Aorta [6]): inactive
Cn1c(=O)c2cccc(Cl)c2c(=O)n1CCCBr | 6.71 | 3.36 | 
Cn1c(=O)c2c(Cl)cccc2c(=O)n1CCCNC(=O)OC(C)(C)C | 4.85 | 2.15 | Activity [3]: Non-toxic; Activity [4]: Toxic
Cn1c(=O)c2ccccc2c(=O)n1CCCNC(=O)OC(C)(C)C | 23.6 | 3.96 | 
Cn1c(=O)c2ccccc2c(=O)n1CCCN=[N+]=[N-] | 3.71 | 2.35 | 
Cn1[nH]c(=O)c2c(Cl)cccc2c1=O |  |  | inhibition (Aorta [5]): inactive; inhibition (Aorta [6]): inactive
NNc1nncc2ccccc12 [HYDRALAZINE] | 1320 | 1180 | 
Cn1c(=O)c2cccc(Cl)c2c(=O)n1CCCNC(=O)OC(C)(C)C | 18.2 | 4.78 | Activity [3]: Non-toxic; Activity [4]: Toxic
Cn1c(=O)c2c(Cl)cccc2c(=O)n1CCCN | 30.2 | 8.51 | inhibition (INH) (Aorta [7]): 53.6%
Cn1c(=O)c2cccc(Cl)c2c(=O)n1CCN |  |  | inhibition at 200 µM (Aorta [5]): 50%; inhibition (Aorta [6]): inactive
Cn1c(=O)c2ccccc2c(=O)n1CCNC(=O)OC(C)(C)C | 14.6 | 2.44 | 
Cn1c(=O)c2ccccc2c(=O)n1CCN=[N+]=[N-] | 15.9 | 10 | 
Cn1c(=O)c2ccccc2c(=O)n1CCCBr | 15.5 | 3.1 | 
Cn1c(=O)c2c(Cl)cccc2c(=O)n1CCN=[N+]=[N-] | 13.1 | 4.12 | 
Cn1[nH]c(=O)c2ccccc2c1=O |  |  | inhibition (Aorta [5]): inactive; inhibition (Aorta [6]): inactive
Cn1c(=O)c2c(Cl)cccc2c(=O)n1CCNC(=O)OC(C)(C)C | 5.57 | 2.53 | Activity [3]: Non-toxic; Activity [4]: Toxic
Cn1c(=O)c2cccc(Cl)c2c(=O)n1CCBr | 20.2 | 7.95 | 
Cn1c(=O)c2ccccc2c(=O)n1CCBr | 8.46 | 1.7 | 
Cn1c(=O)c2c(Cl)cccc2c(=O)n1CCN |  | 48.7 | inhibition (Aorta [6]): inactive
Cn1c(=O)c2ccccc2c(=O)n1CCCN |  |  | inhibition at 200 µM (Aorta [5]): 50%; inhibition (Aorta [6]): inactive
Cn1c(=O)c2c(Cl)cccc2c(=O)n1CCBr | 32.5 | 7.35 | 
Cn1c(=O)c2ccccc2c(=O)n1CCN |  |  | inhibition at 200 µM (Aorta [5]): 50%; inhibition (Aorta [6]): inactive
Cn1c(=O)c2cccc(Cl)c2c(=O)n1CCCN=[N+]=[N-] | 7.44 | 4.31 | Activity [3]: Non-toxic; Activity [4]: Toxic
CN1C(=O)CN=C(c2ccccc2)c2cc(Cl)ccc21 [DIAZEPAM] | 77.2 | 69 | 
